From ChEMBL document CHEMBL4270511, “Rational design and screening of peptide-based inhibitors of heat shock factor 1 (HSF1)” (Bioorg Med Chem, 2018)
Values belong to the substance of their own block, whether it stands above or below them. The source made the active and inactive calls. The calls are words filed in the database; no cut-off is given here.

Legend:
[1] = molecular target: T1, Heat shock factor protein 1 (Homo sapiens) (UniProt Q00613); assay: Inhibition of recombinant human HSF1 expressed in Escherichia coli BL21 (DE3) assessed as reduction in HSF1 trimer-5-fluorescein labeled HSE interaction at 400 uM preincubated for 1 hr followed by DNA tracer addition and measured after 15 mins by competitive fluorescence polarization assay
T1 sequence (whole entry): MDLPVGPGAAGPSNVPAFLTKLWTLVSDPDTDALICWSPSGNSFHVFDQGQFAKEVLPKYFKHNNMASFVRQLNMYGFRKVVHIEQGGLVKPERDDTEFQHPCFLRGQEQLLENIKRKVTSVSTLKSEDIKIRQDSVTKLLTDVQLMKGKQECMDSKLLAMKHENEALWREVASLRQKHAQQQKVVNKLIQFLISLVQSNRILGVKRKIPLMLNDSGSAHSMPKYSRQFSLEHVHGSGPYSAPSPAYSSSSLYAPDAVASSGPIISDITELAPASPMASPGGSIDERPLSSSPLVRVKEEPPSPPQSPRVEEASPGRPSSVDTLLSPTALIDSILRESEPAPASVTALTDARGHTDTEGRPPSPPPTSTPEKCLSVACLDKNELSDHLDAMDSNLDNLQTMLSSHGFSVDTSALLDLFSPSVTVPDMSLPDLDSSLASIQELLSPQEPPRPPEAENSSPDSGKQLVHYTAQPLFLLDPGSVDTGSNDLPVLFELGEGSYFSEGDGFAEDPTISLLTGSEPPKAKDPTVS
Method in brief: (§1)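 His-HSF1 trimer, expressed in BL21 E. coli and isolated by SEC, was shaken with peptide in DMSO for 1 h at room temperature. 5-fluorescein HSE tracer was then added to give final 250 nM trimer, 15 nM tracer and 5% DMSO, followed by 15 min shaking. FP read at 485/530 nm. Single-point final peptide level 400 μM, scored as % inhibition relative to DMSO and tracer-only signals. Dose-response used serial dilutions from 800 μM, with nonlinear-regression IC₅₀ fitting. Duplicates.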

[2] = molecular target: T1, Heat shock factor protein 1 (Homo sapiens); assay: (§2) Inhibition of recombinant human HSF1 expressed in Escherichia coli BL21 (DE3) assessed as reduction in HSF1 trimer-5-fluorescein labeled HSE interaction preincubated for 1 hr followed by DNA tracer addition and measured after 15 mins by competitive fluorescence polarization assay; method in brief: as §1
[3] = molecular target: T2, Heat shock factor protein 1 (Homo sapiens, UniProt Q00613); assay: as §2; method in brief: as §1
T2 sequence (Q00613 whole entry): T1 sequence (whole entry)

[4] = molecular target: T1, Heat shock factor protein 1 (Homo sapiens); assay: (§3) Inhibition of recombinant human HSF1 expressed in Escherichia coli BL21 (DE3) assessed as reduction in HSF1 trimer-5-fluorescein labeled HSE interaction preincubated of protein with DNA tracer up to 24 hrs followed by compound addition and measured after 15 mins by fluorescence polarization assay; conditions: in the assay text read “measured after 1 hr” for “measured after 15 mins”
Method in brief: (§4)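 Peptide added to a pre-formed complex of HSF1 trimer (250 nM) and 5-fluorescein HSE tracer (15 nM), then co-incubated a further 1 h before FP reading at 485/530 nm. Buffer was 25 mM HEPES, 75 mM NaCl, pH 7.5, 10 mM MgCl₂, 0.01% Triton-X. IC₅₀ from nonlinear regression; duplicate experiments.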

[5] = molecular target: T2, Heat shock factor protein 1; assay: as §3; conditions: in the assay text read “measured after 1 hr” for “measured after 15 mins”; method in brief: as §4
[6] = molecular target: T1, Heat shock factor protein 1 (Homo sapiens); assay: Disruption of full length human HSF1 trimer structure at 20 uM after 30 mins by size-exclusion chromatographic method
Method in brief: (§5)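 SEC-purified full-length human HSF1 trimer (2 μM) incubated with 20 μM peptide (10-fold molar excess) or DMSO (2% v/v) at 4 °C for 30 min. Samples then run on Sephacryl S-400 SEC, and collected fractions analysed by immunoblot to follow oligomeric state.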

[7] = molecular target: T1, Heat shock factor protein 1 (Homo sapiens); assay: Disruption of full length human HSF1 trimer structure at 20 uM after 30 mins by SDS-PAGE analysis
[8] = molecular target: T1, Heat shock factor protein 1 (Homo sapiens); assay: Disruption of full length human HSF1 trimer structure at 20 uM after 30 mins by Western blot analysis; method in brief: as §5
[9] = system: DNA; assay: Binding affinity to 5-fluorescein labeled HSE DNA (unknown origin) after 15 mins to 24 hrs by fluorescence polarization method; type: nucleic-acid assay
Method in brief: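 Tracer-binding control: peptides serially diluted from 400 μM, incubated with 15 nM 5-fluorescein HSE tracer alone (no protein) for 15 min, 1 h, 3 h and 24 h. Read by FP at excitation 485 nm and emission 530 nm, with 15-min mP values plotted. Buffer was 25 mM HEPES, 75 mM NaCl, pH 7.5, 10 mM MgCl₂, 0.01% Triton-X. Triplicates.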

Substance: Ac-DAMDSNL-NH2
inhibition [1]: 21%

Substance: Ac-IKIRQDSVTKLLTDVQLMKGKQECMDSK-NH2
inhibition [1]: > 100%

Substance: Ac-DKNELSDHLDAMDSNL-NH2
inhibition [1]: 91%
inhibition [2]: Dose-dependent effect
IC50 [3]: 13 µM
inhibition [4]: Dose-dependent effect
IC50 [5]: 14 µM
Activity [6]: inactive
Activity [7]: inactive
Activity [8]: inactive

Substance: Ac-RQKHAQQQKVVNKL-NH2
inhibition [1]: 22%

Results, then the substance that gave them:

inhibition [1]: 8.1%
Substance: Ac-DVQLMKGKQECMDSKLLAMKHENEALWREV-NH2

inhibition [1]: 64%
inhibition [2]: Dose-dependent effect
IC50 [3]: 150 µM
Substance: Ac-HLDAMDSNLDNLQTMLSSHGFSVDTSALLD-NH2

inhibition [1]: 0.4%
Substance: Ac-DKNELSDHL-NH2

inhibition [1]: 27%
Substance: Ac-WREVASL-NH2

inhibition [1]: 8.2%
Substance: Ac-LAMKHENEAL-NH2

Activity [9]: Active
Substance: Ac-LAMKHENEALWREVASLRQKHAQQQKVVNKL-NH2
